Laboratory results: ChEMBL document CHEMBL3822447, “4-(1,2-diarylbut-1-en-1-yl)isobutyranilide derivatives as inhibitors of topoisomerase II” (2016)
Calls of active or inactive are those of the source. No cut-off for these calls is given here.

How the values were obtained:
[1] = Cytotoxicity against human OVCAR5 cells assessed as cell growth inhibition after 72 hrs by MTS assay; format: functional; conditions: OVCAR-5, 72 h
How it was run: (§1)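 Cells grown in RPMI1640 with 10% FBS and 2 mM glutamine at 37°C, 5% CO2; plated at 15 000 cells/mL, treated with compounds 72 h after plating, and survival read by MTS after a further 72 h; dose-response curves plotted.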

[2] = system: HeLa; assay: Cytotoxicity against human HeLa cells assessed as cell growth inhibition after 72 hrs by trypan blue assay; format: functional
How it was run: (§2)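 HeLa (F-12 HAM) and MCF-7 (DMEM) kept in medium with 10% heat-inactivated FCS plus antibiotics; 4-5×10^4 cells/well seeded, compounds added after 24 h at various concentrations, then 72 h more. Viable cells counted by trypan blue; GI50 is the concentration giving 50% fewer cells than control. Mean ± SD from at least three independent experiments.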

[3] = system: MCF7; assay: Cytotoxicity against human MCF7 cells assessed as cell growth inhibition after 72 hrs by trypan blue assay; format: functional; conditions: MCF7, 72 h; how it was run: as §2
[4] = system: A2780; assay: Cytotoxicity against human A2780 cells assessed as cell growth inhibition after 72 hrs by MTS assay; format: functional; conditions: A2780, 72 h; how it was run: as §1
[5] = system: HeLa; assay: Induction of mitochondrial membrane depolarization in human HeLa cells at 25 uM after 28 hrs by JC-1 staining-based flow cytometric analysis (reference value: 4%); format: functional
How it was run: (§3)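 HeLa cells (2.0 x 10^5) seeded, compound added after 24 h, then incubated 28 h. Cells loaded with JC-1 working solution for 30 min at 37°C, washed twice and read in assay buffer by flow cytometry. Loss of red aggregate fluorescence scored as depolarized (JC-1 monomer) cells.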

[6] = biological target: DNA topoisomerase 2-alpha (Homo sapiens) (UniProt P11388); assay: Inhibition of human recombinant topoisomerase 2 alpha-mediated relaxation of supercoiled pBR322 plasmid DNA at 10 to 50 uM after 60 mins by electrophoretic analysis
Chain of DNA topoisomerase 2-alpha (Homo sapiens) (P11388 whole entry): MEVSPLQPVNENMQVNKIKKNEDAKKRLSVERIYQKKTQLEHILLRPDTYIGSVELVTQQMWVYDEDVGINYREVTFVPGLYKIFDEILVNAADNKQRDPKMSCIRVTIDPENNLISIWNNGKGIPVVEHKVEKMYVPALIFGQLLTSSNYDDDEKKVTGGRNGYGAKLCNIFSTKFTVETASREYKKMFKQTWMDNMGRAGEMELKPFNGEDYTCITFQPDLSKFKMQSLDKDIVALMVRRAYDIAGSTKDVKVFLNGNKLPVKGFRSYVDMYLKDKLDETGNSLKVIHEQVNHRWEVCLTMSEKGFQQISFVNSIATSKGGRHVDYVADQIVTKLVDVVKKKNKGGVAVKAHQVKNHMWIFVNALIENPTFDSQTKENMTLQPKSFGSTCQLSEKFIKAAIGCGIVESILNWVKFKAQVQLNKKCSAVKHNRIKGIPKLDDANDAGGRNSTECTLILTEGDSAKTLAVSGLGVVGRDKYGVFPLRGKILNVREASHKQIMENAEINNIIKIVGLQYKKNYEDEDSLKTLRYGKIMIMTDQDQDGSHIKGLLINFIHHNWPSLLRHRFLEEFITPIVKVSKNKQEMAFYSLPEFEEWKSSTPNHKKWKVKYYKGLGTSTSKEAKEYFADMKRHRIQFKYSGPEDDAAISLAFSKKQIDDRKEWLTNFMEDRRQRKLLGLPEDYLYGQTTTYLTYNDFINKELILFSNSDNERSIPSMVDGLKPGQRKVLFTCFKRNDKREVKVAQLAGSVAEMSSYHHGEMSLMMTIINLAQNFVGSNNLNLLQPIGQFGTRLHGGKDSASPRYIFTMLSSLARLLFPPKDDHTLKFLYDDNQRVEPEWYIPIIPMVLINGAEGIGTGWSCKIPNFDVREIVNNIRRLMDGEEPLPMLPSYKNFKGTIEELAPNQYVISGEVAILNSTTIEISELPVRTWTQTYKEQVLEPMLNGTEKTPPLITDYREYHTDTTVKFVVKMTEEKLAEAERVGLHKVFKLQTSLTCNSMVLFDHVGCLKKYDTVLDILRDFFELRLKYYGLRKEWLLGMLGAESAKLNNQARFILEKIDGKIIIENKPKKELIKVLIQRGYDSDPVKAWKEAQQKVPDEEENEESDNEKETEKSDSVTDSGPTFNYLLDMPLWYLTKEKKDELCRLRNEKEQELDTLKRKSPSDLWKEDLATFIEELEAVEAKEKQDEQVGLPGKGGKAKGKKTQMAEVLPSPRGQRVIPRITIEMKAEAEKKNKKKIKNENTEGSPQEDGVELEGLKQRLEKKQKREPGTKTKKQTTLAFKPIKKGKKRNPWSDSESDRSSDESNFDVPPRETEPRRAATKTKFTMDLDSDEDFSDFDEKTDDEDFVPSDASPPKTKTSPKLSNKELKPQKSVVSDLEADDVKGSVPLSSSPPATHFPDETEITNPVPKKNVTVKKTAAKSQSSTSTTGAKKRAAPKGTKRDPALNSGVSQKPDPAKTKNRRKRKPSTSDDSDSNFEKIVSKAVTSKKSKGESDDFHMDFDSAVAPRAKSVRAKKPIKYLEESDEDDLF
How it was run: (§4)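 Relaxation assay: 0.25 µg supercoiled pBR322 incubated with 1U human recombinant topoisomerase IIα and compound for 60 min at 37°C; m-AMSA reference at 10 µM. Stopped with SDS stop buffer plus 50 µg/mL proteinase K for 30 min at 37°C, run on 1% agarose, then stained with 1 µg/mL ethidium bromide in TAE.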

[7] = system: HeLa; assay: Induction of apoptosis in human HeLa cells assessed as late apoptotic cells at 50 uM after 28 hrs by annexin V/FITC/propidium iodide staining-based flow cytometry (reference value: 1.2%); format: functional
[8] = system: HeLa; assay: Induction of apoptosis in human HeLa cells assessed as early apoptotic cells at 50 uM after 28 hrs by annexin V/FITC/propidium iodide staining-based flow cytometry (reference value: 2.6%); format: functional
[9] = system: HeLa; assay: Induction of apoptosis in human HeLa cells assessed as viable cells at 50 uM after 28 hrs by annexin V/FITC/propidium iodide staining-based flow cytometry (reference value: 95.3%); format: functional; conditions: read-out: Activity
[10] = system: HeLa; assay: Induction of apoptosis in human HeLa cells assessed as dead cells at 50 uM after 28 hrs by annexin V/FITC/propidium iodide staining-based flow cytometry (reference value: 1%); format: functional
How it was run: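 HeLa cells (2.0 x 10^5 per plate) seeded, grown 24 h in F-12 [HAM] with 10% heat-inactivated fetal calf serum, then exposed to test agent in complete medium for 28 h at 37 °C, 5% CO2. Cells were resuspended at 10^6 cells/mL in binding buffer and stained with annexin V-FITC plus propidium iodide for 15 min in the dark at room temperature. Read by flow cytometry.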

[11] = system: HeLa; assay: Induction of mitochondrial membrane depolarization in human HeLa cells after 28 hrs by JC-1 staining-based flow cytometric analysis; format: functional, cell-based; how it was run: as §3
[12] = biological target: T1, DNA topoisomerase 1 (Homo sapiens) (UniProt P11387); assay: Inhibition of human recombinant topoisomerase 1-mediated relaxation of supercoiled pBR322 plasmid DNA at 100 uM after 60 mins by electrophoretic analysis
T1 sequence (whole entry): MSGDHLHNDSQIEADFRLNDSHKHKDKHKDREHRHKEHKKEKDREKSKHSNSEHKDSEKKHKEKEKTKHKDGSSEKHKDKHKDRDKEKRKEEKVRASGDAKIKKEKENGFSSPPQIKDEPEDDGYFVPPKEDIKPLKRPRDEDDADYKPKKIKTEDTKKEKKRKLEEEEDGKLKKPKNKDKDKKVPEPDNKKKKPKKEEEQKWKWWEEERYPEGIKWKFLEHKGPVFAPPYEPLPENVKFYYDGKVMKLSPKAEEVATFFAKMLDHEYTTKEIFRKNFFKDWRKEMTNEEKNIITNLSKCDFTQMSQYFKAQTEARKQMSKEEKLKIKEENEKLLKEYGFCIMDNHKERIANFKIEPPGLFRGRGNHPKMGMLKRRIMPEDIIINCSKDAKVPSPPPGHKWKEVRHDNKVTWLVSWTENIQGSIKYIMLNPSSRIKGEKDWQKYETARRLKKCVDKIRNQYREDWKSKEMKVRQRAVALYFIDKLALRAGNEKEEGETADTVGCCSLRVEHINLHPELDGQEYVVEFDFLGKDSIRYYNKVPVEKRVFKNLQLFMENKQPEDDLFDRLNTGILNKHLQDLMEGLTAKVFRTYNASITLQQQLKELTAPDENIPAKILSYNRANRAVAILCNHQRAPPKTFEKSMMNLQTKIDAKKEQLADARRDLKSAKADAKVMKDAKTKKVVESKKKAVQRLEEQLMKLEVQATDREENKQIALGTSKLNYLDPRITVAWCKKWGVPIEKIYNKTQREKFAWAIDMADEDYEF
How it was run: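 Relaxation assay: 0.25 µg supercoiled pBR322 incubated with 2U human recombinant topoisomerase I and compound for 60 min at 37°C. Stopped with SDS stop buffer plus 50 µg/mL proteinase K for 30 min at 37°C, run on 1% agarose at room temperature, then stained with 1 µg/mL ethidium bromide in TAE.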

[13] = biological target: DNA topoisomerase 2-alpha (Homo sapiens) (UniProt P11388); assay: Poisoning activity at human recombinant topoisomerase 2 alpha using supercoiled pBR322 plasmid DNA as substrate assessed as stabilization of covalent DNA-enzyme complex at 50 uM after 60 mins by electrophoretic analysis
How it was run: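 Cleavage assay: 0.25 µg supercoiled pBR322 with 10 U human recombinant topoisomerase IIα and compound, 60 min at 37°C. Stopped with SDS buffer and 50 µg/mL proteinase K for 30 min at 37°C, then resolved on 1% agarose containing 0.5 µg/mL ethidium bromide in TBE, with UV imaging.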

[14] = system: HeLa; assay: Induction of mitochondrial membrane depolarization in human HeLa cells at 10 uM after 28 hrs by JC-1 staining-based flow cytometric analysis (reference value: 4%); format: functional; how it was run: as §3
[15] = system: HeLa; assay: Induction of mitochondrial membrane depolarization in human HeLa cells at 15 uM after 28 hrs by JC-1 staining-based flow cytometric analysis (reference value: 4%); format: functional; how it was run: as §3
[16] = biological target: DNA topoisomerase 2-alpha (Homo sapiens) (UniProt P11388); assay: Inhibition of human recombinant topoisomerase 2 alpha-mediated relaxation of supercoiled pBR322 plasmid DNA at 50 uM after 60 mins by electrophoretic analysis; how it was run: as §4
[17] = biological target: DNA topoisomerase 2-alpha (Homo sapiens) (UniProt P11388); assay: Inhibition of human recombinant topoisomerase 2 alpha-mediated relaxation of supercoiled pBR322 plasmid DNA at 50 to 100 uM after 60 mins by electrophoretic analysis; how it was run: as §4

SMILES	GI50 [1]	GI50 [2]	GI50 [3]	GI50 [4]	also measured
CC/C(=C(/c1ccc(O)cc1)c1ccc(NC(=O)C(C)C)cc1)c1ccc(Cl)cc1Cl	32.3 µM	20.3 µM	26.6 µM	28.1 µM	–
CC/C(=C(/c1ccc(NC(=O)C(C)C)cc1)c1ccc(OC)cc1)c1ccc(Cl)cc1Cl	> 50 µM	2.2 µM	6.6 µM	3.8 µM	Activity [5]: 80.3%; inhibition [6]: Active; Activity [7]: 21.8%; Activity [8]: 44.4%; viability at 50 µM [9]: 31.7%; Activity [10]: 2.1%; Activity [11]: Dose-dependent effect; inhibition [12]: inactive; Activity [13]: Active; Activity [14]: 51.8%; Activity [15]: 75.7%
CC/C(=C(/c1ccc(O)cc1)c1ccc(NC(=O)C(C)C)cc1)c1ccccc1	> 50 µM	9.9 µM	16.4 µM	32.6 µM	–
CC/C(=C(\c1ccc(O)cc1)c1ccc(NC(=O)C(C)C)cc1)c1ccccc1	42 µM	9.9 µM	14.7 µM	34 µM	–
CC/C(=C(/c1ccccc1)c1ccc(NC(=O)C(C)C)cc1)c1ccc(O)cc1	12.1 µM	5.1 µM	8.5 µM	4.6 µM	inhibition [16]: Active
CC/C(=C(\c1ccc(NC(=O)C(C)C)cc1)c1ccc(OC)cc1)c1ccccc1	> 50 µM	10.1 µM	27.9 µM	17.4 µM	–
CC/C(=C(\c1ccccc1)c1ccc(NC(=O)C(C)C)cc1)c1ccc(Cl)cc1Cl	> 50 µM	3.3 µM	8.3 µM	8.4 µM	Activity [13]: Active
CC/C(=C(\c1ccccc1)c1ccc(NC(=O)C(C)C)cc1)c1ccc(O)cc1	8.7 µM	3.8 µM	8.1 µM	3.7 µM	–
CC/C(=C(\c1ccccc1)c1ccc(OCCN(C)C)cc1)c1ccccc1 [TAMOXIFEN]	32 µM	12 µM	6.5 µM	30.3 µM	Activity [5]: 26.2%; Activity [7]: 28%; Activity [8]: 29.9%; viability at 50 µM [9]: 39.4%; Activity [10]: 2.7%; Activity [11]: Dose-dependent effect; Activity [14]: 3.9%; inhibition [17]: inactive
CC/C(=C(\c1ccccc1)c1ccc(N)cc1)c1ccccc1	> 50 µM	> 30 µM	> 30 µM	> 50 µM	–
CC/C(=C(/c1ccc(NC(=O)C(C)C)cc1)c1ccc(OC)cc1)c1ccccc1	> 50 µM	> 30 µM	> 30 µM	> 50 µM	–
CC/C(=C(/c1ccccc1)c1ccc(NC(=O)C(C)C)cc1)c1ccccc1	> 50 µM	28.1 µM	> 30 µM	31.6 µM	–
CC/C(=C(\c1ccc(NC(=O)C(C)C)cc1)c1ccc(OC)cc1)c1ccc(OCc2ccccc2)cc1	> 50 µM	> 30 µM	> 30 µM	> 50 µM	–
CC/C(=C(\c1ccc(NC(=O)C(C)C)cc1)c1ccc(OC)cc1)c1ccc(Cl)cc1Cl	> 50 µM	5.5 µM	13.2 µM	8.2 µM	–
CC/C(=C(/c1ccc(NC(=O)C(C)C)cc1)c1ccc(OC)cc1)c1ccc(O)cc1	29.3 µM	5.8 µM	13.6 µM	13.6 µM	inhibition [16]: Active
CC/C(=C(\c1ccccc1)c1ccc(NC(=O)C(C)C)cc1)c1ccc(OCc2ccccc2)cc1	> 50 µM	10.2 µM	> 30 µM	8.8 µM	–
CC/C(=C(/c1ccc(NC(=O)C(C)C)cc1)c1ccc(OC)cc1)c1ccc(OCc2ccccc2)cc1	> 50 µM	4.2 µM	29 µM	> 50 µM	–
CC/C(=C(/c1ccccc1)c1ccc(NC(=O)C(C)C)cc1)c1ccc(Cl)cc1Cl	> 50 µM	8.2 µM	17.5 µM	> 50 µM	–
CC/C(=C(\c1ccc(NC(=O)C(C)C)cc1)c1ccc(OC)cc1)c1ccc(O)cc1	23.6 µM	3.7 µM	9 µM	5.7 µM	–
CC/C(=C(/c1ccccc1)c1ccc(NC(=O)C(C)C)cc1)c1ccc(OCc2ccccc2)cc1	> 50 µM	> 30 µM	> 30 µM	> 50 µM	–
CC/C(=C(\c1ccc(O)cc1)c1ccc(NC(=O)C(C)C)cc1)c1ccc(Cl)cc1Cl	28.8 µM	8.7 µM	12.5 µM	15.7 µM	–
CC/C(=C(\c1ccccc1)c1ccc(NC(=O)C(C)C)cc1)c1ccccc1	> 50 µM	> 30 µM	> 30 µM	> 50 µM	–
